Assay results published in ChEMBL document CHEMBL1142651, “Design and synthesis of conformationally constrained Grb2 SH2 domain binding peptides employing alpha-methylphenylalanyl based phosphotyrosyl mimetics” (J Med Chem, 2005).
Where “and” joins values, the source holds several entries; their conditions need not be identical. Equal values may be shown once.

Legend:
[1] = biological target: T1, Growth factor receptor-bound protein 2 (Homo sapiens, UniProt P62993); assay: In vitro relative association value for growth factor receptor bound protein 2 SH2 domain from human breast cancer cells; format: cell-based; settings: Cancer cell lines
[2] = biological target: T1, Growth factor receptor-bound protein 2; assay: In vitro binding affinity for growth factor receptor bound protein 2 SH2 domain from human breast cancer cells; format: cell-based, Cancer cell lines
Method in brief: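 SPR: Grb2 SH2 protein (b-Grb2) amine-coupled to CM5 dextran chip at 2500-5000 RU. Ligands 1.25-1500 nM in PBS pH 7.4 running buffer, injected at 25 °C in increasing order, in duplicate, 1 min association, 3 min dissociation, no regeneration. Double-referenced against a blank surface and buffer injections. KD from global fit (1:1 or heterogeneity model) of at least four independent data sets.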

[3] = biological target: T1, Growth factor receptor-bound protein 2; assay: In vitro dissociation rate constant for growth factor receptor bound protein 2 SH2 domain from human breast cancer cells; settings: cancer cell lines

| SMILES | Ka [1] | Kd [2] | koff [3] [s⁻¹] |
| --- | --- | --- | --- |
| C[C@@]1(Cc2ccc(P(=O)(O)O)cc2)NC(=O)CC(c2ccc(CP(=O)(O)O)cc2)/C=C/C[C@@H](Cc2cccc3ccccc23)CNC(=O)[C@H](CC(N)=O)NC1=O (stereo in doubt; 10B) [listing 1 of 2 here] | 230000 1/M·1/S | – | – |
| C[C@@]1(Cc2ccc(P(=O)(O)O)cc2)NC(=O)CC(c2ccc(CP(=O)(O)O)cc2)/C=C/C[C@@H](Cc2cccc3ccccc23)CNC(=O)[C@H](CC(N)=O)NC1=O (stereo in doubt; 10B) [listing 2 of 2 here] | – | 72 nM | 0.018 |
| C[C@@]1(Cc2ccc(P(=O)(O)O)cc2)NC(=O)CC(c2ccc(CP(=O)(O)O)cc2)/C=C/C[C@@H](Cc2cccc3ccccc23)CNC(=O)[C@H](CC(N)=O)NC1=O (stereo in doubt; 10) | – | 2.28 nM and 4.3 nM | – |

Other lines, results leading:

| Ka [1] | Kd [2] | koff [3] [s⁻¹] | SMILES |
| --- | --- | --- | --- |
| 6.5e+06 1/M·1/S | – | – | C[C@@]1(Cc2ccc(P(=O)(O)O)cc2)NC(=O)CC(c2ccc(CP(=O)(O)O)cc2)/C=C/C[C@@H](Cc2cccc3ccccc23)CNC(=O)[C@H](CC(N)=O)NC1=O (stereo in doubt; 10A) [listing 1 of 2 here] |
| – | 0.097 nM | 0.00063 | C[C@@]1(Cc2ccc(P(=O)(O)O)cc2)NC(=O)CC(c2ccc(CP(=O)(O)O)cc2)/C=C/C[C@@H](Cc2cccc3ccccc23)CNC(=O)[C@H](CC(N)=O)NC1=O (stereo in doubt; 10A) [listing 2 of 2 here] |
